Results: ChEMBL document CHEMBL4033721, “Design, synthesis and evaluation of indole-2-carboxamides with pan anti-mycobacterial activity” (Bioorg Med Chem, 2017)
Converted amounts (≈) assume the structure as drawn.

test system: not listed separately; experiment: Antimycobacterial activity against Mycobacterium bolletii ATCC 14472 after 8 days by resazurin microtiter based colorimetric assay; assay type: functional; conditions: Mycobacteroides abscessus, ATCC 14472, 192 h
How it was run: (§1)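 Resazurin microtiter plate MIC, read by visual scan for growth, in Mueller Hinton II broth. Strains include clinical isolates of M. abscessus complex, M. chelonae, M. avium, M. intracellulare, M. xenopi, P. aeruginosa PAO-1 and S. aureus ATCC 25923.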

Compound | MIC
C[C@@H]1[C@H]2C[C@@H](C[C@H]1NC(=O)c1cc3ccccc3[nH]1)C2(C)C | 0.12 µg/mL (≈ 0.405 µM)

test system: Mycobacteroides abscessus; experiment: Bactericidal activity against Mycobacterium abscessus after 8 days by resazurin microtiter based colorimetric assay; assay type: functional; conditions: not given
How it was run: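 MBC90 found by subculturing from the MIC wells onto 7H11 agar. Value is the lowest concentration cutting CFU by 90% versus the inoculum.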

Compound | MBC90
C[C@@H]1[C@H]2C[C@@H](C[C@H]1NC(=O)c1cc3ccccc3[nH]1)C2(C)C | 0.06 µg/mL (≈ 0.202 µM)

test system: Pseudomonas aeruginosa; experiment: Antibacterial activity against Pseudomonas aeruginosa PAO1 after 8 days by resazurin microtiter based colorimetric assay; assay type: functional; conditions: PAO1, 192 h; how it was run: as §1

Compound | MIC
C[C@@H]1[C@H]2C[C@@H](C[C@H]1NC(=O)c1cc3ccccc3[nH]1)C2(C)C | > 160 µg/mL

test system: Mycobacterium avium; experiment: Antimycobacterial activity against Mycobacterium avium isolate 104 after 8 days by resazurin microtiter based colorimetric assay; assay type: functional; conditions: isolate 104, 192 h
How it was run: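 M. avium 104 MICs were read by resazurin microtiter colorimetric assay in 96-well plates, with growth scored visually, in Mueller Hinton II medium.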

Compound | MIC
C[C@@H]1[C@H]2C[C@@H](C[C@H]1NC(=O)c1cc3ccccc3[nH]1)C2(C)C | 8 µg/mL (≈ 27 µM)

test system: Mycobacterium xenopi; experiment: Antimycobacterial activity against wild type Mycobacterium xenopi isolate 4042 after 8 days by resazurin microtiter based colorimetric assay; assay type: functional; conditions: isolate 4042, 192 h; how it was run: as §1

Compound | MIC
C[C@@H]1[C@H]2C[C@@H](C[C@H]1NC(=O)c1cc3ccccc3[nH]1)C2(C)C | 0.5 to 1 µg/mL (≈ 1.69 to 3.37 µM)

test system: Mycobacterium abscessus subsp. massiliense; experiment: Inhibition of MmpL3 in Mycobacterium massiliense isolate 1513 assessed as reduction in trehalose monomycolate by measuring decrease in mycolic acid transfer to cell envelope after 16 hrs using [1,2-14C]acetate labeled compounds by TLC analysis; conditions: not given
How it was run: (§2)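 Lipids were run on TLC in CHCl3:CH3OH:H2O 20:4:0.5. Cell wall-bound MAMEs were run in n-hexane:ethyl acetate 95:5, developed three times. Phosphorimaging read-out gave TMM/TDM ratios and MAME radioactivity relative to untreated control.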

Compound | inhibition
C[C@@H]1[C@H]2C[C@@H](C[C@H]1NC(=O)c1cc3ccccc3[nH]1)C2(C)C | Dose-dependent effect

test system: Mycobacteroides abscessus; experiment: Antimycobacterial activity against Mycobacterium abscessus ATCC 19977 after 8 days by resazurin microtiter based colorimetric assay; assay type: functional; conditions: ATCC 19977, 192 h; how it was run: as §1

Compound | MIC
C[C@@H]1[C@H]2C[C@@H](C[C@H]1NC(=O)c1cc3ccccc3[nH]1)C2(C)C | 0.12 µg/mL (≈ 0.405 µM)

test system: Mycobacterium abscessus subsp. massiliense; experiment: Inhibition of MmpL3 in Mycobacterium massiliense isolate 1513 assessed as reduction in arabinogalactan after 16 hrs using [1,2-14C]acetate labeled compounds by TLC analysis; conditions: not given; how it was run: as §2

Compound | inhibition
C[C@@H]1[C@H]2C[C@@H](C[C@H]1NC(=O)c1cc3ccccc3[nH]1)C2(C)C | Dose-dependent effect

test system: Mycobacteroides abscessus; experiment: Antimycobacterial activity against Mycobacterium abscessus isolate DCI 21 after 8 days by resazurin microtiter based colorimetric assay; assay type: functional; conditions: isolate DCI 21, 192 h; how it was run: as §1

Compound | MIC
C[C@@H]1[C@H]2C[C@@H](C[C@H]1NC(=O)c1cc3ccccc3[nH]1)C2(C)C | 0.5 µg/mL (≈ 1.69 µM)

test system: not listed separately; experiment: Antimycobacterial activity against Mycobacterium massiliense isolate CRM0019 after 8 days by resazurin microtiter based colorimetric assay; assay type: functional, Mycobacterium abscessus subsp. massiliense; conditions: Mycobacteroides abscessus, isolate CRM0019, 192 h; how it was run: as §1

Compound | MIC
C[C@@H]1[C@H]2C[C@@H](C[C@H]1NC(=O)c1cc3ccccc3[nH]1)C2(C)C | 0.06 µg/mL (≈ 0.202 µM)

test system: Mycobacterium avium-intracellulare; experiment: Antimycobacterial activity against Mycobacterium avium-intracellulare isolate 1956 after 8 days by resazurin microtiter based colorimetric assay; assay type: functional; conditions: isolate 1956, 192 h; how it was run: as §1

Compound | MIC
C[C@@H]1[C@H]2C[C@@H](C[C@H]1NC(=O)c1cc3ccccc3[nH]1)C2(C)C | 8 µg/mL (≈ 27 µM)

test system: not listed separately; experiment: Antimycobacterial activity against Mycobacterium massiliense isolate CIP108297 after 8 days by resazurin microtiter based colorimetric assay; assay type: functional, Mycobacterium abscessus subsp. massiliense; conditions: Mycobacteroides abscessus, isolate CIP108297, 192 h; how it was run: as §1

Compound | MIC
C[C@@H]1[C@H]2C[C@@H](C[C@H]1NC(=O)c1cc3ccccc3[nH]1)C2(C)C | 0.06 µg/mL (≈ 0.202 µM)

test system: Mycobacterium tuberculosis; experiment: Antimycobacterial activity against Mycobacterium tuberculosis H37Rv MC2-6206 after 8 days by resazurin microtiter based colorimetric assay; assay type: functional; conditions: H37Rv MC2-6206, 192 h
How it was run: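 MIC was measured by resazurin microtiter colorimetric assay with visual growth scoring. Medium was 7H9-ADC–0.05% tyloxapol with 0.2% casaminoacids, 48 µg/ml pantothenate and 50 µg/ml L-leucine.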

Compound | MIC
C[C@@H]1[C@H]2C[C@@H](C[C@H]1NC(=O)c1cc3ccccc3[nH]1)C2(C)C | 0.05 µg/mL (≈ 0.169 µM)

test system: not listed separately; experiment: Selectivity index, ratio of TD50 for human THP1 cells to MIC for Mycobacterium massiliense isolate CRM0019; assay type: toxicity; conditions: THP-1 cells, read-out: Selectivity Index
How it was run: (§3)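 Ratio of THP-1 cytotoxicity to resazurin-assay MIC. Cytotoxicity: THP-1 cells were differentiated with 80 nM PMA overnight, plated for 24 h, then given 10-point DMSO dilutions (top 50 μM, 0.5% final DMSO) for 3 days at 37°C, 5% CO₂. ATP luminescence was read, with a staurosporine control. IC₅₀ = concentration giving 50% viability, from a Levenberg–Marquardt curve fit.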

Compound | selectivity ratio
C[C@@H]1[C@H]2C[C@@H](C[C@H]1NC(=O)c1cc3ccccc3[nH]1)C2(C)C | 188

test system: not listed separately; experiment: Selectivity index, ratio of TD50 for human THP1 cells to MIC for Mycobacterium tuberculosis H37Rv MC2-6206; assay type: toxicity; conditions: THP-1 cells, read-out: Selectivity Index; how it was run: as §3

Compound | selectivity ratio
C[C@@H]1[C@H]2C[C@@H](C[C@H]1NC(=O)c1cc3ccccc3[nH]1)C2(C)C | 226

test system: Mycolicibacterium smegmatis; experiment: Antimycobacterial activity against Mycobacterium smegmatis isolate MC2 155 after 8 days by resazurin microtiter based colorimetric assay; assay type: functional; conditions: str. MC2 155, 192 h

Compound | MIC
C[C@@H]1[C@H]2C[C@@H](C[C@H]1NC(=O)c1cc3ccccc3[nH]1)C2(C)C | 0.78 µg/mL (≈ 2.63 µM)

test system: Mycobacteroides chelonae; experiment: Antimycobacterial activity against Mycobacterium chelonae ATCC 35752 after 8 days by resazurin microtiter based colorimetric assay; assay type: functional; conditions: ATCC 35752, 192 h; how it was run: as §1

Compound | MIC
C[C@@H]1[C@H]2C[C@@H](C[C@H]1NC(=O)c1cc3ccccc3[nH]1)C2(C)C | < 0.06 µg/mL

test system: not listed separately; experiment: Cytotoxicity against human THP1 cells assessed as reduction in cell viability after 3 days by CellTiter-Glo based luminescence assay; conditions: THP-1 cells, read-out: TD50
How it was run: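 THP-1 cells in complete RPMI, made macrophage-like with 80 nM PMA overnight at 37°C, 5% CO2, then seeded and cultured 24 h. Cells got 10-point DMSO serial dilutions (top 50 µM, final DMSO 0.5%) for 3 days, with staurosporine as control. Viability read by CellTiter-Glo luminescence. IC50 (50% viability) came from a Levenberg–Marquardt curve fit.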

Compound | CC50 at 72 h
C[C@@H]1[C@H]2C[C@@H](C[C@H]1NC(=O)c1cc3ccccc3[nH]1)C2(C)C | 11.3 µg/mL (≈ 38.1 µM)

test system: not listed separately; experiment: Selectivity index, ratio of TD50 for human THP1 cells to MIC for Mycobacterium abscessus isolate DCI 21; assay type: toxicity; conditions: THP-1 cells, read-out: Selectivity Index; how it was run: as §3

Compound | selectivity ratio
C[C@@H]1[C@H]2C[C@@H](C[C@H]1NC(=O)c1cc3ccccc3[nH]1)C2(C)C | 22.6

test system: Staphylococcus aureus; experiment: Antibacterial activity against Staphylococcus aureus ATCC 25923 after 8 days by resazurin microtiter based colorimetric assay; assay type: functional; conditions: ATCC 25923, 192 h; how it was run: as §1

Compound | MIC
C[C@@H]1[C@H]2C[C@@H](C[C@H]1NC(=O)c1cc3ccccc3[nH]1)C2(C)C | 40 µg/mL (≈ 135 µM)

test system: not listed separately; experiment: Selectivity index, ratio of TD50 for human THP1 cells to MIC for Mycobacterium chelonae ATCC 35752; assay type: toxicity; conditions: THP-1 cells, read-out: Selectivity Index; how it was run: as §3

Compound | selectivity ratio
C[C@@H]1[C@H]2C[C@@H](C[C@H]1NC(=O)c1cc3ccccc3[nH]1)C2(C)C | > 188

test system: not listed separately; experiment: Selectivity index, ratio of TD50 for human THP1 cells to MIC for Mycobacterium bolletii ATCC 14472; assay type: toxicity; conditions: THP-1 cells, read-out: Selectivity Index; how it was run: as §3

Compound | selectivity ratio
C[C@@H]1[C@H]2C[C@@H](C[C@H]1NC(=O)c1cc3ccccc3[nH]1)C2(C)C | 92

test system: Mycobacterium abscessus subsp. massiliense; experiment: Inhibition of MmpL3 in Mycobacterium massiliense isolate 1513 assessed as reduction in trehalose dimycolate after 16 hrs using [1,2-14C]acetate labeled compounds by TLC analysis; conditions: not given; how it was run: as §2

Compound | inhibition
C[C@@H]1[C@H]2C[C@@H](C[C@H]1NC(=O)c1cc3ccccc3[nH]1)C2(C)C | Dose-dependent effect
